Runt-SMMHC FRET: inhibitors of RUNX1 Runt–CBFb-SMMHC binding, primary screen, biochemical, FRET, Cerulean-Runt, Venus-CBFb-SMMHC, uHTS. Runt-related transcription factor 1 (Homo sapiens) + Core-binding factor subunit beta …. Cerulean-Runt/Venus-CBFb-SMMHC FRET ratio 530/480, 1 h. inhibition, % at 20 µM. 0.74% of 220,000 active;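 active means mean inhibition across duplicate retests at 20 µM reaching about 50%, limit read from the data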;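 further: 0% = DMSO wells and 100% = wells with excess untagged CBFb-SMMHC; inhibitors lower the FRET ratio by blocking Runt binding to CBFb-SMMHC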
Target sequence (Q01196 whole entry, looked up): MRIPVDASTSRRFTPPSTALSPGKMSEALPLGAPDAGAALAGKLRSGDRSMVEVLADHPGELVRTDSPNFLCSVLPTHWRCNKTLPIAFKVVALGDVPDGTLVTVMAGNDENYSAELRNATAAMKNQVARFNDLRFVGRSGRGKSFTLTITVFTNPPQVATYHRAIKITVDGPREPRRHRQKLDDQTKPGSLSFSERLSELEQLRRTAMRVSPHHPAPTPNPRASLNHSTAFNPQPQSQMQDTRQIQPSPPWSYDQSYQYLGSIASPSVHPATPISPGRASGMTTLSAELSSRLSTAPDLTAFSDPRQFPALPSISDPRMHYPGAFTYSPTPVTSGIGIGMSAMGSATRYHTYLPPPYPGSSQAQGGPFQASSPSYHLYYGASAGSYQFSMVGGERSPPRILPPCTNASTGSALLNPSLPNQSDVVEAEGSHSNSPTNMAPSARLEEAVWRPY
Target sequence (Q13951 whole entry, looked up): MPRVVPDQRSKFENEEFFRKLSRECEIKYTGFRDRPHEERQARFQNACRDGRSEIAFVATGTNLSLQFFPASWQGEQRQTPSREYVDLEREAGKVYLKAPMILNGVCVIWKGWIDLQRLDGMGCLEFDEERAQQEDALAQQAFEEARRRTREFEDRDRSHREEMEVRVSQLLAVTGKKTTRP
RanGTP-Impb inh: inhibitors of RanGTP-importin-beta interaction, primary screen, biochemical, FRET, CFP-Ran, YFP-importin-beta, homogeneous; Ran GTPase (GTP-bound) - importin-beta complex; 1.1% of 300,000 active; cell-free CFP-Ran/YFP-importin-beta FRET ratio; AID 2216, 2009; inhibition, % (no concentration beside the values);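 active means more than half of the replicate wells show a fall in the fluorescence ratio signal beyond about 16%, limit read from the data, passing the limit was not always enough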;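 further: 0% = DMSO wells and 100% = Ran loaded with GDP instead of GTP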
Hck Nef HTS: inhibitors of Nef-activated human Hck kinase, primary screen, biochemical, Z-Lyte FRET, 384-well, Hck-YEEI; Tyrosine-protein kinase HCK (Homo sapiens), P08631; Recombinant Hck-YEEI plus Nef, Z-Lyte FRET kinase assay; inhibition, % at 20 µM; 0.68% of 220,000 active; AID 463187, 2010;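 active means Hck-Nef kinase inhibition above about 50%, limit read from the data; inactive means inhibition below that limit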;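 further: 0% = DMSO with Hck plus Nef and 100% = Hck alone without Nef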
Runt-CBFb FRET: inhibitors of RUNX1 Runt–CBFb binding, primary screen, biochemical, FRET, Cerulean-Runt, Venus-CBFb, uHTS; Cerulean-Runt/Venus-CBFb FRET ratio 530/480, 1 h; Runt-related transcription factor 1 (Homo sapiens) + Core-binding factor subunit beta …; 0.46% of 220,000 active; inhibition, % at 20 µM;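 active means inhibition over about 50% at 20 µM in the single-dose screen, limit read from the data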;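 further: 0% = DMSO wells and 100% = excess unlabeled CBFb competitor control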
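Measured by: fluorescence energy transfer, 422 nm excitation, 530/480 nm emission; Assay system: Cerulean-Runt domain; Medium: Tris pH 7.5 buffer with BSA; Measure: loss of energy transfer signal; Controls: 5 µM unlabeled CBFb as full-inhibition high control; Incubation: protein complex preformed 1 h, compound exposure 1 h, room temperature, dark.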
Starred values were filed as active, the others as inactive; ? = inconclusive; · = no result given; + = active, no number. Sampled rows, rich in hits. Any-hit rate of the full collection: about 1.8%.

SMILES | Runt-SMMHC FRET | RanGTP-Impb inh | Hck Nef HTS | Runt-CBFb FRET
CC(C)N1CCc2c(sc(NC(=O)c3ccco3)c2C(N)=O)C1 | · | 101* | · | ·
O=C(NCCC1CCCCN1S(=O)(=O)c1ccc(F)cc1)C(=O)NCCN1CCOCC1 (configuration not stated) | · | 0 | · | ·
CCN(CC)CCCN1C=C2C(=O)C(C)(OC(=O)CCc3ccccc3)C(=O)C=C2C=C1c1ccc(C#N)cc1 (configuration not stated) | 51* | 0 | 18 | 36
N#Cc1c(NC(=S)NC(=O)c2ccccc2)sc2c1CCN(CCc1ccccc1)C2 | 82* | 157* | 9 | 4
O=C(CN(Cc1ccccc1)S(=O)(=O)c1ccc2c(c1)OCCO2)Nc1ccc2c(c1)OCCO2 | 18 | -3 | 0 | 2
Cc1ccc2cc3c(NC(=O)c4ccco4)nn(CC(C)C)c3nc2c1 | 35 | 39* | 11 | 17
Fc1cccc(NCCc2c[nH]c3ccccc23)n1 | · | 3 | · | ·
CC(C)OCCCn1c(-c2ccco2)nc2nc3ccccc3nc21 | · | ? | 131* | 34
CCOC(=O)c1cc(C#N)c(SCC(N)=O)[nH]c1=O | -33 | 8 | -3 | 4
Nc1n[nH]c2cc(=O)n(-c3ccc(Cl)cc3)nc12 | 54* | 77* | 7 | 18
CCC(CC)COC(=O)C(C#N)c1nc2ccccc2nc1N1CCN(CC)CC1 (configuration not stated) | 40 | 14 | 0 | 20
Cn1cc(CN2CCC[C@H]2CO)c(-c2cccc(Cl)c2)n1 | 4 | 110* | 19 | -1
Oc1ccc2ccccc2c1/C=N/Nc1ccccc1 | 10 | -4 | 3 | 8
COC(=O)C1=CN(CC2CCCO2)C=C(C(=O)OC)C1c1ccccc1C(F)(F)F (configuration not stated) | 82* | 62* | 31 | 106*
CCN(CC)c1ccc(/C=C(/C#N)C(=O)NCc2ccccc2)o1 | -19 | 55* | 3 | -26
CCN(CCn1cccn1)C(=O)C1CCC(=O)N(CCN2CCOCC2)C1 (configuration not stated) | · | 5 | · | ·
CN(C)c1nc(-c2ccccc2)c2cc(Cl)ccc2n1 | · | 21* | · | ·
COCCn1c(N)c(C(=O)NCc2cccs2)c2nc3ccccc3nc21 | 70* | 84* | 44 | 14
N#C/C(=C/c1ccncc1)c1nc2ccccc2s1 | -40 | 84* | 16 | -16
Cc1cc(C)cc(NC(=O)C2CCCN2/C=C/C(=O)C(F)(F)F)c1 (configuration not stated) | 0 | 4 | 0 | 0
CCOC(=O)c1c(C)oc2c1c(CN1CCN(C(=O)OCC)CC1)c(O)c1ccccc12 | -14 | 3 | 2 | -2
Oc1ccc(Cl)cc1N=Cc1sc2ccccc2c1Cl | 17 | ? | 1 | ·
Cc1cc2cc(C#N)c(N3CCOCC3)nc2cc1Cl | · | 7 | · | ·
O=[N+]([O-])c1ccc(O)c(N=Cc2sc3ccccc3c2O)c1 | 48 | 38* | 3 | 16
CN1C(=O)/C(=C/c2ccc3c(c2)OCO3)N=C1c1ccccc1 | 15 | 17* | 4 | 1
SMILES | Runt-SMMHC FRET | RanGTP-Impb inh | Hck Nef HTS | Runt-CBFb FRET
CCOCCCNC(=O)c1cc2c(=O)n3cccc(C)c3nc2n1C | 20 | 6 | · | 5
COc1ccc(N2CCN(c3nc4c(C)cccn4c(=O)c3C=C(C#N)C#N)CC2)cc1 | · | 3 | · | ·
CCCCCCc1cc2cc(C(=O)OCC)c(=O)oc2cc1O | 84* | 190* | + | 10
CCCOC(=O)c1ccc(NC(=O)c2c(Cl)ccc(Cl)c2OC)cc1 | 6 | 31* | 1 | 2
Cc1cccc(N(C(=O)c2snc(C(N)=O)c2N)C(C(=O)NCC2CCCO2)c2ccc3ncccc3c2)c1 (configuration not stated) | · | 5 | · | ·
COCCn1c(-c2cccs2)nc2nc3ccccc3nc21 | 87* | 7 | 31 | 41
COc1ccc(C2=NS(=O)(=O)N(C)C(C(=O)Nc3ccc(C(C)=O)cc3)=C2)cc1OC | · | -4 | · | ·
Oc1ccc(-c2nc3ccccc3s2)c(O)c1 | 8 | -5 | 163* | 6
O=C(Oc1ccc2ccc(=O)oc2c1)c1cccs1 | 28 | 2 | 56* | 22
CCCOC1CCCN(Cc2nc(-c3ccc(C(=O)OC)cc3)no2)C1 (configuration not stated) | -2 | -1 | 13 | 1
COC(=O)CC1COc2ccccc2N1C(=O)c1ccc(Cl)cc1 (configuration not stated) | 1 | 179* | 0 | -1
Cc1ccc(Cn2cccc(-c3nc4ccccc4s3)c2=O)cc1 | 134* | ? | 123* | 50
COc1ccc(-n2c(=O)cc(N3CCN(Cc4ccccc4)CC3)[nH]c2=O)cc1 | -1 | ? | 23 | ·
Cc1cc(C)c2cc(C#N)c(NCCOC(=O)c3ccccc3C)nc2c1 | 8 | 8 | 10 | 3
CCc1ccc(NC(=O)CN(c2cc(C)cc(C)c2)S(=O)(=O)c2c(C)[nH]c(=O)[nH]c2=O)cc1 | · | 21* | · | ·
O=C(O)c1ccccc1C(=O)Nc1ccccc1 | -3 | 2 | 5 | 7
O=C(CCl)Nc1cccc(S(=O)(=O)NC2=NCCC2)c1 | 0 | -1 | 20 | 1
N#C/C(=C\c1c(N2CCOCC2)nc2ccccn2c1=O)C(=O)NC1CCS(=O)(=O)C1 (configuration not stated) | 82* | 3 | 7 | 10
COCCn1c(=N)c(C(=O)NCc2ccco2)cc2c(=O)n3ccccc3nc21 | 41 | · | 23 | 11
CCOC(=O)c1cc(C#N)c(SCC(=O)c2cc(C#N)c(SC)nc2C)[nH]c1=O | 36 | 60* | 1 | 16
CCOC(=O)Nc1c2ccccc2nc2ccccc12 | 82* | 131* | 39 | 65*
Cc1ccc(S(=O)(=O)N2CCOCC2)cc1C(=O)NNC(=O)c1ccoc1C | -1 | 2 | 23 | 1
CCCCCCCN1C(Nc2ccccc2)=NC[C@@H]1CC(C)C | · | 1 | · | ·
COc1ccccc1C(=O)Nc1ccnn1C1CCN(C(C)CSC)CC1 (configuration not stated) | · | 23* | · | ·
CCOC(=O)N1CCN(C(=O)CSc2nc3c([nH]c4ccccc43)c(=O)n2CC)CC1 | · | 1 | · | ·
SMILES | Runt-SMMHC FRET | RanGTP-Impb inh | Hck Nef HTS | Runt-CBFb FRET
COc1ccc(C(=O)Nc2ccccc2C(=O)Nc2ccncc2)cc1 | · | 4 | · | ·
CCCn1c(-c2cccs2)nc2nc3ccccc3nc21 | 131* | 5 | 47 | 40
CCOC(=O)c1c(C2CCN(C(=O)OCC)CC2)nc2ccccn12 | 2 | -3 | 1 | 0
O=C(c1ccc2nc(-c3ccco3)c(-c3ccco3)nc2c1)N1CCN(c2ccccc2)CC1 | -12 | 23* | 5 | 12
CCC(C)C(=O)Nc1cc(C(=O)OC)ccc1C(=O)OC (configuration not stated) | -1 | 5 | 2 | 3
COc1ccc2nc3cc(Cl)ccc3c(Nc3cc(C(C)C)c(O)cc3C)c2c1 | 50* | 115* | 5 | 77*
Cc1ccc(S(=O)(=O)c2cc3c(=O)n4cccc(C)c4nc3n(CC3CCCO3)c2=N)cc1C (configuration not stated) | 88* | 137* | 21 | 66*
COc1ccc(C(=O)Nc2sc(C)c(-c3ccccc3)c2C#N)cc1OC | 6 | 79* | -11 | 2
Cc1c2ccccc2nc2c(F)c(N(C)C)c(F)c(F)c12 | -44 | -5 | -2 | -6

Source: PubChem (several laboratories)
